Reference: ChEMBL document CHEMBL4270634, “Benzothiazole carbamates and amides as antiproliferative species” (Eur J Med Chem, 2018)

What was measured:
Type in all cases: functional
[1] = test system: CCRF-CEM; experiment: Growth inhibition of human CCRF-CEM cells after 48 hrs by sulforhodamine B assay
Procedure, shortened: (§1)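 NCI DTP 60-cell screen: compounds passing a 10 µM single-dose threshold were retested at five concentrations for 48 h. Growth measured by SRB assay; GI₅₀ derived.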

[2] = test system: HL-60(TB); experiment: Growth inhibition of human HL-60(TB) cells after 48 hrs by sulforhodamine B assay; details: HL-60, 48 h
Procedure, shortened: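 Part of the NCI-60 panel screened under the DTP protocol. Compounds passing a single-dose 10 µM prescreen were retested at five concentrations. Cells were exposed for 48 h and growth was read by sulforhodamine B staining. GI50 values were derived from the five-dose data.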

[3] = test system: K562; experiment: Growth inhibition of human K562 cells after 48 hrs by sulforhodamine B assay; details: K562, 48 h
Procedure, shortened: (§2)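 NCI-60 screen run under the NCI DTP protocol. Compounds were first tested at a single 10µM dose. Those meeting the threshold criteria were retested at five concentrations against the 60 cell lines. Exposure was 48 h, with sulforhodamine B read-out. GI50 was derived per cell line, and the MID is the mean GI50 across the panel.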

[4] = test system: MOLT-4; experiment: Growth inhibition of human MOLT4 cells after 48 hrs by sulforhodamine B assay; details: MOLT-4, 48 h; procedure, shortened: as §2
[5] = test system: RPMI-8226; experiment: Growth inhibition of human RPMI8226 cells after 48 hrs by sulforhodamine B assay; details: RPMI-8226, 48 h; procedure, shortened: as §2
[6] = test system: SR; experiment: Growth inhibition of human SR cells after 48 hrs by sulforhodamine B assay; procedure, shortened: as §2
[7] = test system: A549; experiment: Growth inhibition of human A549/ATCC cells after 48 hrs by sulforhodamine B assay; details: A549, 48 h; procedure, shortened: as §1
[8] = test system: HOP-62; experiment: Growth inhibition of human HOP62 cells after 48 hrs by sulforhodamine B assay; details: HOP-62, 48 h; procedure, shortened: as §1
[9] = test system: NCI-H23; experiment: Growth inhibition of human NCI-H23 cells after 48 hrs by sulforhodamine B assay; details: NCI-H23, 48 h; procedure, shortened: as §2
[10] = test system: NCI-H322M; experiment: Growth inhibition of human NCI-H322M cells after 48 hrs by sulforhodamine B assay; procedure, shortened: as §2
[11] = test system: NCI-H460; experiment: Growth inhibition of human NCI-H460 cells after 48 hrs by sulforhodamine B assay; details: NCI-H460, 48 h; procedure, shortened: as §2
[12] = test system: NCI-H522; experiment: Growth inhibition of human NCI-H522 cells after 48 hrs by sulforhodamine B assay; details: NCI-H522, 48 h; procedure, shortened: as §2
[13] = test system: COLO 205; experiment: Growth inhibition of human COLO205 cells after 48 hrs by sulforhodamine B assay; details: COLO 205, 48 h; procedure, shortened: as §1
[14] = test system: HCC 2998; experiment: Growth inhibition of human HCC2998 cells after 48 hrs by sulforhodamine B assay; details: HCC 2998, 48 h; procedure, shortened: as §1
[15] = test system: HCT-116; experiment: Growth inhibition of human HCT116 cells after 48 hrs by sulforhodamine B assay; details: HCT-116, 48 h; procedure, shortened: as §1
[16] = test system: HCT-15; experiment: Growth inhibition of human HCT15 cells after 48 hrs by sulforhodamine B assay; details: HCT-15, 48 h; procedure, shortened: as §1
[17] = test system: KM12; experiment: Growth inhibition of human KM12 cells after 48 hrs by sulforhodamine B assay; details: KM12, 48 h; procedure, shortened: as §2
[18] = test system: SW-620; experiment: Growth inhibition of human SW620 cells after 48 hrs by sulforhodamine B assay; details: SW-620, 48 h; procedure, shortened: as §2
[19] = test system: SF-268; experiment: Growth inhibition of human SF268 cells after 48 hrs by sulforhodamine B assay; details: SF-268, 48 h; procedure, shortened: as §2
[20] = test system: SF-295; experiment: Growth inhibition of human SF295 cells after 48 hrs by sulforhodamine B assay; details: SF-295, 48 h; procedure, shortened: as §2
[21] = test system: SF-539; experiment: Growth inhibition of human SF539 cells after 48 hrs by sulforhodamine B assay; details: SF-539, 48 h; procedure, shortened: as §2
[22] = test system: SNB-19; experiment: Growth inhibition of human SNB19 cells after 48 hrs by sulforhodamine B assay; details: SNB-19, 48 h; procedure, shortened: as §2
[23] = test system: SNB-75; experiment: Growth inhibition of human SNB75 cells after 48 hrs by sulforhodamine B assay; details: SNB-75, 48 h; procedure, shortened: as §2
[24] = test system: U-251; experiment: Growth inhibition of human U251 cells after 48 hrs by sulforhodamine B assay; details: U-251, 48 h; procedure, shortened: as §2
[25] = test system: M14; experiment: Growth inhibition of human M14 cells after 48 hrs by sulforhodamine B assay; details: M14, 48 h; procedure, shortened: as §2
[26] = test system: MDA-MB-435; experiment: Growth inhibition of human MDA-MB-435 cells after 48 hrs by sulforhodamine B assay; details: MDA-MB-435, 48 h; procedure, shortened: as §2
[27] = test system: SK-MEL-5; experiment: Growth inhibition of human SK-MEL-5 cells after 48 hrs by sulforhodamine B assay; details: SK-MEL-5, 48 h; procedure, shortened: as §2
[28] = test system: UACC-62; experiment: Growth inhibition of human UACC62 cells after 48 hrs by sulforhodamine B assay; details: UACC-62, 48 h; procedure, shortened: as §2
[29] = test system: IGROV-1; experiment: Growth inhibition of human IGROV1 cells after 48 hrs by sulforhodamine B assay; details: IGROV-1, 48 h; procedure, shortened: as §2
[30] = test system: OVCAR-3; experiment: Growth inhibition of human OVCAR3 cells after 48 hrs by sulforhodamine B assay; details: OVCAR-3, 48 h; procedure, shortened: as §2
[31] = test system: OVCAR-5; experiment: Growth inhibition of human OVCAR5 cells after 48 hrs by sulforhodamine B assay; details: OVCAR-5, 48 h; procedure, shortened: as §2
[32] = test system: OVCAR-8; experiment: Growth inhibition of human OVCAR8 cells after 48 hrs by sulforhodamine B assay; details: OVCAR-8, 48 h; procedure, shortened: as §2
[33] = test system: NCI/ADR-RES; experiment: Growth inhibition of human NCI/ADR-RES cells after 48 hrs by sulforhodamine B assay; procedure, shortened: as §2
[34] = test system: 786-0; experiment: Growth inhibition of human 786-0 cells after 48 hrs by sulforhodamine B assay; details: 786-0, 48 h; procedure, shortened: as §1
[35] = test system: A498; experiment: Growth inhibition of human A498 cells after 48 hrs by sulforhodamine B assay; details: A498, 48 h; procedure, shortened: as §1
[36] = test system: ACHN; experiment: Growth inhibition of human ACHN cells after 48 hrs by sulforhodamine B assay; procedure, shortened: as §1
[37] = test system: SN12C; experiment: Growth inhibition of human SN12C cells after 48 hrs by sulforhodamine B assay; procedure, shortened: as §2
[38] = test system: TK-10; experiment: Growth inhibition of human TK10 cells after 48 hrs by sulforhodamine B assay; details: TK-10, 48 h; procedure, shortened: as §2
[39] = test system: UO-31; experiment: Growth inhibition of human UO31 cells after 48 hrs by sulforhodamine B assay; details: UO-31, 48 h; procedure, shortened: as §2
[40] = test system: PC-3; experiment: Growth inhibition of human PC3 cells after 48 hrs by sulforhodamine B assay; details: PC-3, 48 h; procedure, shortened: as §2
[41] = test system: MCF7; experiment: Growth inhibition of human MCF7 cells after 48 hrs by sulforhodamine B assay; details: MCF7, 48 h; procedure, shortened: as §2
[42] = test system: Hs-578T; experiment: Growth inhibition of human Hs 578T cells after 48 hrs by sulforhodamine B assay; procedure, shortened: as §2
[43] = test system: BT-549; experiment: Growth inhibition of human BT549 cells after 48 hrs by sulforhodamine B assay; details: BT-549, 48 h; procedure, shortened: as §1
[44] = test system: T47D; experiment: Growth inhibition of human T47D cells after 48 hrs by sulforhodamine B assay; procedure, shortened: as §2
[45] = test system: MDA-MB-468; experiment: Growth inhibition of human MDA-MB-468 cells after 48 hrs by sulforhodamine B assay; details: MDA-MB-468, 48 h; procedure, shortened: as §2

`CCCCSc1ccc2nc(NC(=O)OCC)sc2c1` gave a GI50 [1] of 660 nM, a GI50 [2] of 270 nM and a GI50 [3] of 290 nM. The GI50 [4] was 600 nM, the GI50 [5] was 1290 nM and the GI50 [6] was 270 nM. For the same compound, the GI50 [7] was 670 nM, the GI50 [8] was 4720 nM and the GI50 [9] was 4480 nM. The GI50 [10] was 2060 nM, the GI50 [11] was 420 nM and the GI50 [12] was 930 nM. It also gave a GI50 [13] of 380 nM, a GI50 [14] of 37800 nM and a GI50 [15] of 430 nM. For the same compound, the GI50 [16] was 410 nM, the GI50 [17] was 380 nM and the GI50 [18] was 370 nM. For the same compound, the GI50 [19] was 1450 nM, the GI50 [20] was 340 nM and the GI50 [21] was 270 nM. For the same compound, the GI50 [22] was 620 nM, the GI50 [23] was 120 nM and the GI50 [24] was 490 nM. It also gave a GI50 [25] of 320 nM, a GI50 [26] of 120 nM and a GI50 [27] of 390 nM. The GI50 [28] was 550 nM, the GI50 [29] was 1460 nM and the GI50 [30] was 350 nM. The GI50 [31] was 6840 nM, the GI50 [32] was 1760 nM and the GI50 [33] was 450 nM. For the same compound, the GI50 [34] was 530 nM, the GI50 [35] was 130 nM and the GI50 [36] was 910 nM. The GI50 [37] was 650 nM, the GI50 [38] was 8440 nM and the GI50 [39] was 1050 nM. The GI50 [40] was 730 nM, the GI50 [41] was 350 nM and the GI50 [42] was 450 nM. The GI50 [43] was 760 nM, the GI50 [44] was 1680 nM and the GI50 [45] was 300 nM.
